# pIC50, pKi: −log10 of the molar value. Active and inactive are the calls of the source. No cut-off for these calls is given here.
# How the values were obtained:
# [1] = biological target: T1, N(G),N(G)-dimethylarginine dimethylaminohydrolase 1 (Homo sapiens, UniProt O94760); test: (§1) Inhibition of human recombinant His6-tagged DDAH1 expressed in Escherichia coli BL21(DE3) using Nomega,Nomega-dimethyl-L-arginine as substrate at 400 uM after 1 to 2 hrs by colorimetric ureido derivitization assay
# T1 sequence (O94760 whole entry): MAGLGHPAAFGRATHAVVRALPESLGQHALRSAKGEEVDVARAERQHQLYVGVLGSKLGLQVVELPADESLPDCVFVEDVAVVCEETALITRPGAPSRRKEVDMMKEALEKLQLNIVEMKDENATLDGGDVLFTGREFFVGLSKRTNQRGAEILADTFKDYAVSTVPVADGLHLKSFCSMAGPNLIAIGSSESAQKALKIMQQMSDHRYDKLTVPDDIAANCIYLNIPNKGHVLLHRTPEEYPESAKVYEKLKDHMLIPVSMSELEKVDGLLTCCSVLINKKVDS
# Procedure, shortened: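 Rapid-onset secondary assay. Compound (400 μM) mixed with ADMA (300 μM, 2.5-fold over KM) in Reaction Buffer (Na2HPO4 172 mM, KCl 172 mM, Tween-20 0.02%, EDTA 2 mM, pH 7.3). Started with human DDAH-1 (1 μM final), run 1–2 h, quenched with HCl (1 M final). Ureido product read colorimetrically; ≥20% inhibition counted as a hit.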
# [2] = biological target: T1, N(G),N(G)-dimethylarginine dimethylaminohydrolase 1; test: as §1, with “uM incubated for 10 to 20 mins prior to substrate addition measured” for “uM”, “assay in presence of 2 mM reduced glutathione” for “assay”
# Procedure, shortened: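 Compound (400 μM) preincubated 10–20 min at room temperature with human DDAH-1 (1 μM) and reduced glutathione (2 mM) in Reaction Buffer, pH 7.3. ADMA (300 μM) then added; 1–2 h at room temperature, HCl quench (1 M final), colorimetric ureido derivatization. Inhibition compared against assays without glutathione.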
# [3] = biological target: T1, N(G),N(G)-dimethylarginine dimethylaminohydrolase 1; test: Reversible inhibition of human recombinant His6-tagged DDAH1 expressed in Escherichia coli BL21(DE3) using 1 mM Nomega,Nomega-dimethyl-L-arginine as substrate incubated up to 120 mins prior to substrate addition measured after 120 mins by colorimetric ureido derivitization assay
# Procedure, shortened: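 Human DDAH-1 (30 μM) incubated at room temperature with compound (0–2 mM) in Na2HPO4 100 mM, NaCl 100 mM, EDTA 2 mM, Tween-20 0.02%, pH 7.25, with or without reduced glutathione (2 mM). After 0–120 min, diluted 40-fold into ADMA (1 mM) in the same buffer. Incubated a further 120 min, quenched with HCl (300 mM final), and L-citrulline read colorimetrically.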
# [4] = biological target: T1, N(G),N(G)-dimethylarginine dimethylaminohydrolase 1; test: Inhibition of human recombinant His6-tagged DDAH1 expressed in Escherichia coli BL21(DE3) using Nomega,Nomega-dimethyl-L-arginine as substrate after 80 mins by colorimetric ureido derivitization assay
# [5] = biological target: T1, N(G),N(G)-dimethylarginine dimethylaminohydrolase 1; test: Competitive inhibition of human recombinant His6-tagged DDAH1 expressed in Escherichia coli BL21(DE3) using Nomega,Nomega-dimethyl-L-arginine as substrate after 80 mins by double-reciprocal plot analysis
# [6] = biological target: T1, N(G),N(G)-dimethylarginine dimethylaminohydrolase 1; test: Inhibition of human recombinant His6-tagged DDAH1 expressed in Escherichia coli BL21(DE3) using S-methyl-L-thiocitrulline as substrate at 100 uM by CPM-based fluorescence spectrophotometry
# Procedure, shortened: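 Primary HTS run in duplicate. Compound at 100 μM with human DDAH-1 (20 nM), S-methyl-L-thiocitrulline (0.4 μM) and CPM (3.5 μM) in K2HPO4 172 mM, KCl 172 mM, EDTA 2 mM, Tween-20 0.02%, DMSO 1%, pH 7.3. Enzyme–compound preincubation 10 min.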
# [7] = biological target: T1, N(G),N(G)-dimethylarginine dimethylaminohydrolase 1; test: Inhibition of human recombinant His6-tagged DDAH1 expressed in Escherichia coli BL21(DE3) using Nomega,Nomega-dimethyl-L-arginine as substrate at 400 uM by colorimetric ureido derivitization assay; details: TDE = time-dependent effect
# Pseudomonas aeruginosa [8] = test: Ratio of Kinact to KI for Pseudomonas aeruginosa His6-tagged DDAH expressed in Escherichia coli BL21(DE3) using S-methyl-Lthiocitrulline as substrate up to 1 mM measured every 20 secs for 10 mins by fluorescence spectrophotometry
# Pseudomonas aeruginosa [9] = test: Inhibition of Pseudomonas aeruginosa His6-tagged DDAH expressed in Escherichia coli BL21(DE3) using S-methyl-Lthiocitrulline as substrate at 100 uM measured every 20 secs for 10 mins
# Pseudomonas aeruginosa [10] = test: Inhibition of Pseudomonas aeruginosa His6-tagged DDAH expressed in Escherichia coli BL21(DE3) using S-methyl-Lthiocitrulline as substrate up to 1 mM measured every 20 secs for 10 mins by fluorescence spectrophotometry
inhibition [1] [%],inhibition [2] [%],inhibition [3],pIC50 [4],pKi [5],inhibition [6] [%],inhibition [7],Ratio (Pseudomonas aeruginosa [8]) [M⁻¹ s⁻¹],inhibition (Pseudomonas aeruginosa [9]) [%],inhibition (Pseudomonas aeruginosa [10]),Structure (SMILES)
21,23,Active,2.57,2.77,–,–,–,–,–,NCCSc1nc2ccccc2o1
74,95,–,–,–,55,tde,4.8,89,–,Cc1cc(Br)ccn1
36,25,Active,2.85,3.10,4,–,–,1,inactive,CCc1nc2ccccc2[nH]1
56,46,–,–,–,17,tde,0.65,50,–,OCc1cc(Cl)ccn1

# — ChEMBL document CHEMBL2086358, “Discovery of structurally-diverse inhibitor scaffolds by high-throughput screening of a fragment library with dimethylarginine dimethylaminohydrolase” (Bioorg Med Chem, 2012)
